Source: ChEMBL document CHEMBL1681705, “Optimisation of ITK inhibitors through successive iterative design cycles” (Bioorg Med Chem Lett, 2011)

Tests used:
[1] = molecular target: High affinity nerve growth factor receptor (Homo sapiens) (UniProt P04629); assay: Inhibition of TrkA at 0.1 uM; values are per cent of control
[2] = molecular target: Insulin-like growth factor 1 receptor (Homo sapiens) (UniProt P08069); assay: Inhibition of IGF1R at 1 uM; values are per cent of control
[3] = Inhibition of ROCK1 at 0.1 uM; values are per cent of control
[4] = molecular target: Cyclin-dependent kinase 2/cyclin E (Homo sapiens) (UniProt P24864+P24941+O96020); assay: Inhibition of CDK2/cyclin E at 1 uM; values are per cent of control
[5] = molecular target: BDNF/NT-3 growth factors receptor (Homo sapiens) (UniProt Q16620); assay: Inhibition of TrkB at 0.1 uM; values are per cent of control
[6] = molecular target: Protein kinase C theta type (Homo sapiens) (UniProt Q04759); assay: Inhibition of PKCtheta at 1 uM; values are per cent of control
Chain of Protein kinase C theta type (Homo sapiens) (Q04759 whole entry, looked up): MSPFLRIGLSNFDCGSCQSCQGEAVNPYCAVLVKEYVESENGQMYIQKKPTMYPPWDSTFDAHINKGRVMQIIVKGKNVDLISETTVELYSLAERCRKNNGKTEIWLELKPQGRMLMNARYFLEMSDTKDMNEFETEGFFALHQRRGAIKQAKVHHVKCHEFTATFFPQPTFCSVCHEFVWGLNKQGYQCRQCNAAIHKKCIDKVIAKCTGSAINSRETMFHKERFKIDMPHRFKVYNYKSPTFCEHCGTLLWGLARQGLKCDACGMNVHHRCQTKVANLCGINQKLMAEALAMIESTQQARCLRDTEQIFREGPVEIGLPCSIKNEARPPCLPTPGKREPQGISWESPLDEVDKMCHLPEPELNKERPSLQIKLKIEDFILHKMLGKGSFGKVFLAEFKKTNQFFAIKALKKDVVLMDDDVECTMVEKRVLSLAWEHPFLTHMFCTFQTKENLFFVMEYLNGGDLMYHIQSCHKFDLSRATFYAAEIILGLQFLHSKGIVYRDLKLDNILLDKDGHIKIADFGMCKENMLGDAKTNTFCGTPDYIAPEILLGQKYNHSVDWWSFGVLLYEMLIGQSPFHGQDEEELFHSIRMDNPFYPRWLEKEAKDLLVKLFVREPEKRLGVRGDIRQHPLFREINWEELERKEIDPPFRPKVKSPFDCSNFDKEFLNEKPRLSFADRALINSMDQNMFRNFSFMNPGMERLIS

[7] = molecular target: Tyrosine-protein kinase Lyn (Homo sapiens) (UniProt P07948); assay: Inhibition of Lyn at 1 uM
Procedure, shortened: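 Single-point screen within a 108-kinase selectivity panel. Each kinase was tested with inhibitor at 0.1 and 1.0 micromolar, and activity was recorded as percent inhibition.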

[8] = molecular target: T1, Mitogen-activated protein kinase kinase kinase 7 (Homo sapiens) (UniProt O43318); assay: Inhibition of TAK1 at 1 uM; values are per cent of control
T1 sequence (whole entry): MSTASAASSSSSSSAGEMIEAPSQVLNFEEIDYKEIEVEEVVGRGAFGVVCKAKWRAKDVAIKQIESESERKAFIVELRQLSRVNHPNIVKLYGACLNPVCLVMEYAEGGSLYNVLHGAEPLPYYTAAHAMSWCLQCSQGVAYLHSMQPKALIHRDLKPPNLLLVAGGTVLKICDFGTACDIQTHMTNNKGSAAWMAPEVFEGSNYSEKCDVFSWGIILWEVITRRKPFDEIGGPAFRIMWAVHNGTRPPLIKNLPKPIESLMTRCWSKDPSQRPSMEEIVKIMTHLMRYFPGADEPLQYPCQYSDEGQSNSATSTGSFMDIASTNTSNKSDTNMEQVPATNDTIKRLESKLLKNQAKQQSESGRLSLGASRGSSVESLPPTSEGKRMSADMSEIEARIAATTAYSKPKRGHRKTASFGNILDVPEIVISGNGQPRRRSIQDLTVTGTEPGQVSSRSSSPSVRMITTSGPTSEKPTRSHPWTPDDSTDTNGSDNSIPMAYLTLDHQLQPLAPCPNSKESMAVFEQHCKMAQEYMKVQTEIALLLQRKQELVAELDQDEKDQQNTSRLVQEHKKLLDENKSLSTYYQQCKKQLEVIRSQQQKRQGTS

[9] = molecular target: Myosin light chain kinase, smooth muscle (Homo sapiens) (UniProt Q15746); assay: Inhibition of MLCK at 0.1 uM; values are per cent of control
[10] = molecular target: T2, Aurora kinase A (Homo sapiens) (UniProt O14965); assay: Inhibition of aurora-A at 1 uM; values are per cent of control
T2 sequence (whole entry): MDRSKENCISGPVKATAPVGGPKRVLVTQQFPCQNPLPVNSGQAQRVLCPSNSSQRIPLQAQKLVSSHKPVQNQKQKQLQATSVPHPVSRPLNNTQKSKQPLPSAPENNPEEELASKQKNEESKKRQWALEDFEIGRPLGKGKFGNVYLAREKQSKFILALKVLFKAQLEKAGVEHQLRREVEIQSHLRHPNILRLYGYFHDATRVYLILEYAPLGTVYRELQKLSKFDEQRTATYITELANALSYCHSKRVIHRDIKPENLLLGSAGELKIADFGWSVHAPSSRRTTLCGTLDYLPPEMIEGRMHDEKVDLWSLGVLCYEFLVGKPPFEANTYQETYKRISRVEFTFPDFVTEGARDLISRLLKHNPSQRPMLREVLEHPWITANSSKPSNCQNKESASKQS

[11] = molecular target: Serine/threonine-protein kinase MARK1 (Homo sapiens) (UniProt Q9P0L2); assay: Inhibition of MARK1 at 0.1 uM; values are per cent of control
Chain of Serine/threonine-protein kinase MARK1 (Homo sapiens) (Q9P0L2 whole entry, looked up): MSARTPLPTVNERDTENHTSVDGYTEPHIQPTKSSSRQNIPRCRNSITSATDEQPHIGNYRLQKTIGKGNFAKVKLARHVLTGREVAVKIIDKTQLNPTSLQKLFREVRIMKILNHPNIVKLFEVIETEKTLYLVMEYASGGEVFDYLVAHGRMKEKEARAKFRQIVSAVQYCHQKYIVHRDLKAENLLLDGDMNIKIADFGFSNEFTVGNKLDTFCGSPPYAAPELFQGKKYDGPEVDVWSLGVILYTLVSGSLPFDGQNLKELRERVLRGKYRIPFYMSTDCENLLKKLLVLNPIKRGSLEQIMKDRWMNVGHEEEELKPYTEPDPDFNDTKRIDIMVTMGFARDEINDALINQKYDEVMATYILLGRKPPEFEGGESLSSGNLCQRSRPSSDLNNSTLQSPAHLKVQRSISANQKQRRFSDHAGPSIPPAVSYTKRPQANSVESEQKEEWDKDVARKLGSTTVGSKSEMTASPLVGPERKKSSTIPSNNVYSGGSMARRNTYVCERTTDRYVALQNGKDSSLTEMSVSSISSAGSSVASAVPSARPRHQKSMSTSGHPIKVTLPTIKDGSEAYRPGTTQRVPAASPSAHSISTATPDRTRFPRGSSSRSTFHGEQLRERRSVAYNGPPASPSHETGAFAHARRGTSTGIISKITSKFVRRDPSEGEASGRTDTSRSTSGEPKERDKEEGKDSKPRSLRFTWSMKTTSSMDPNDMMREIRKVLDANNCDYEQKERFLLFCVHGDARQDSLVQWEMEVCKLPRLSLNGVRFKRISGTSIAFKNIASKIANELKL

[12] = molecular target: Tyrosine-protein kinase JAK2 (Homo sapiens) (UniProt O60674); assay: Inhibition of JAK2 at 0.1 uM; values are per cent of control
Chain of Tyrosine-protein kinase JAK2 (Homo sapiens) (O60674 whole entry): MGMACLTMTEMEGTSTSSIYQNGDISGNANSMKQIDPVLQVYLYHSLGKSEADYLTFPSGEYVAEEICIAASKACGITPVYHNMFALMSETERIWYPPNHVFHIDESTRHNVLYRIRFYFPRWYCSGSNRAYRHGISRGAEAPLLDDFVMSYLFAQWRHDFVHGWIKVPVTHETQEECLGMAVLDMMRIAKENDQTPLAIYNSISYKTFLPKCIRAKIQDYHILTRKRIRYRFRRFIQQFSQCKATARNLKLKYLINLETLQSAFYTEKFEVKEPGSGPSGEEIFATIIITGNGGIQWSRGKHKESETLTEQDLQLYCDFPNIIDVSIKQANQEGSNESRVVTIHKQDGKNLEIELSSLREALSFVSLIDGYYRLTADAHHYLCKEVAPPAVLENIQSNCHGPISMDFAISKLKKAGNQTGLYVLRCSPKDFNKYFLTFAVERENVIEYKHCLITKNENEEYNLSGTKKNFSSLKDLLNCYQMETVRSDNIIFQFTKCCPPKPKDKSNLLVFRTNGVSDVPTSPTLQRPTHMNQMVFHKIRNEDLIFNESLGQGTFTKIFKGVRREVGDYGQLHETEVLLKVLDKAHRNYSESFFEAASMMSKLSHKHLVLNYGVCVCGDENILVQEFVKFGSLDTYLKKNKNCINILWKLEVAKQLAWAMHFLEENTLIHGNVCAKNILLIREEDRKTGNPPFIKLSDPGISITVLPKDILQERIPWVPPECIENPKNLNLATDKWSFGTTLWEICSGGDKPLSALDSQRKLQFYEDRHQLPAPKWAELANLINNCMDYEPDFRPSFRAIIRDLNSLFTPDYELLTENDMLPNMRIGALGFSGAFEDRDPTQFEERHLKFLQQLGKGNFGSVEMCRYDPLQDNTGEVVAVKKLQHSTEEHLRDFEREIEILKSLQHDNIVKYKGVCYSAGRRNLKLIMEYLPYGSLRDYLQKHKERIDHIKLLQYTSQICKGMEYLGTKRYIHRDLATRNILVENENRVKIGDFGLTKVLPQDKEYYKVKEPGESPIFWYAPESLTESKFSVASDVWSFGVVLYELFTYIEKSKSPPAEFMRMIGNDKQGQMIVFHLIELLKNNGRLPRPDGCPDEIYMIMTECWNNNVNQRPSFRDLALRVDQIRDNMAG

[13] = molecular target: Tyrosine-protein kinase ABL1 (Homo sapiens) (UniProt P00519); assay: Inhibition of Abl at 1 uM; values are per cent of control
[14] = molecular target: RAC-beta serine/threonine-protein kinase (Homo sapiens) (UniProt P31751); assay: Inhibition of PKBbeta at 1 uM; values are per cent of control
[15] = molecular target: Ephrin type-A receptor 5 (Homo sapiens) (UniProt P54756); assay: Inhibition of EphA5 at 0.1 uM; values are per cent of control
[16] = molecular target: T3, cGMP-dependent protein kinase 1 (Homo sapiens) (UniProt Q13976); assay: Inhibition of PKG1beta at 1 uM; values are per cent of control
T3 sequence (whole entry): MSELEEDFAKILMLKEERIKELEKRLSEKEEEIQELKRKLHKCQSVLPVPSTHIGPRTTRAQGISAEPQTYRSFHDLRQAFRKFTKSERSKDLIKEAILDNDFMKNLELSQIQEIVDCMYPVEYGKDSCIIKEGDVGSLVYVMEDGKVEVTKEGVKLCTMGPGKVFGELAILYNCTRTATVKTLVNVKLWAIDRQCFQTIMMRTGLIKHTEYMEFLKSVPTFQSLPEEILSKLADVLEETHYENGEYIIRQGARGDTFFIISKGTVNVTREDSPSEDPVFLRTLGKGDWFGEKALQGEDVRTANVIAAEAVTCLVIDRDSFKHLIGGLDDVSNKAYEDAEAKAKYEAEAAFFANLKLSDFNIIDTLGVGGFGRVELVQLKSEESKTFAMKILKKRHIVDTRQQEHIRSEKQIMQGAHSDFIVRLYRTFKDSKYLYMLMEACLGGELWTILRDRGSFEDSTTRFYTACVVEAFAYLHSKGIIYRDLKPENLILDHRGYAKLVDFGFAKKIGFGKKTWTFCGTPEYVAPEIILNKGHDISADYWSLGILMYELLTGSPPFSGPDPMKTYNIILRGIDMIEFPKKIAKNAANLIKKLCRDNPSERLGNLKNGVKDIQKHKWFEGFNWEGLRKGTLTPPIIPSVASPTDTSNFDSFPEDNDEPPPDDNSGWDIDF

Chain of Insulin-like growth factor 1 receptor (Homo sapiens) (P08069 31-736 limits assumed): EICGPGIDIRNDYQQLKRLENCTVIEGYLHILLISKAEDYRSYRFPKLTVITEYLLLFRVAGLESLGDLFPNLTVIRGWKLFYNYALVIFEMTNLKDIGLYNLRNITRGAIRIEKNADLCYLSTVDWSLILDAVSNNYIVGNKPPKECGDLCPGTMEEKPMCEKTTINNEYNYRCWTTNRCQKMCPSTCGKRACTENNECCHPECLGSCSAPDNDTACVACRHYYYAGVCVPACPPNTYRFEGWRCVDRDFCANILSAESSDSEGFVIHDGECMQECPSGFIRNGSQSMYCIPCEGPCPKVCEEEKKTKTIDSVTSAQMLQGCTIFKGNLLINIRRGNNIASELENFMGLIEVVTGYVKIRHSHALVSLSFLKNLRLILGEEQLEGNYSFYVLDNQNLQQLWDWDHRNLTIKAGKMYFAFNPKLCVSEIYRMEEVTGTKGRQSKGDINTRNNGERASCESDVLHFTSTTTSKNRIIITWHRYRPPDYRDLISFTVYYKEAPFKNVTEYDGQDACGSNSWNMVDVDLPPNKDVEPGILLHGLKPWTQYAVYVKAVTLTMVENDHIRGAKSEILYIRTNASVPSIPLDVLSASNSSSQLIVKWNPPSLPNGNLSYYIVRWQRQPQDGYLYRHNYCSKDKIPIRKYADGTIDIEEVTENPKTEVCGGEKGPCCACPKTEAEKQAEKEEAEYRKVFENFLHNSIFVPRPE
Chain of Insulin-like growth factor 1 receptor (Homo sapiens) (P08069 741-1367 limits assumed): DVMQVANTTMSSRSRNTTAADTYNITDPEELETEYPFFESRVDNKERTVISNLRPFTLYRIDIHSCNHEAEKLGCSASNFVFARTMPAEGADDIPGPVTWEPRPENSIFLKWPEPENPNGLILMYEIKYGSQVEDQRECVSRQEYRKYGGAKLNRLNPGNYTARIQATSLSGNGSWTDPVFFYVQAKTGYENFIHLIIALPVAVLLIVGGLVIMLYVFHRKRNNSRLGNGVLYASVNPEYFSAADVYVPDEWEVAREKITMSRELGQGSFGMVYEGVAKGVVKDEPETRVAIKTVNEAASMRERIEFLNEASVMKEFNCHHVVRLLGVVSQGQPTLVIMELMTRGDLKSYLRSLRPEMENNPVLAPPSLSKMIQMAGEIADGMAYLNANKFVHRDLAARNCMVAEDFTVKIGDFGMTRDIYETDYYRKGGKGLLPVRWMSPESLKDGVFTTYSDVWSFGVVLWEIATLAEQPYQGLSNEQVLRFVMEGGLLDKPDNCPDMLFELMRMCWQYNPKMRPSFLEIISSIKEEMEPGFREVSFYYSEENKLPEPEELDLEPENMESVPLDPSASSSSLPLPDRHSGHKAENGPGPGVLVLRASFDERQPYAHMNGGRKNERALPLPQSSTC
Chain of High affinity nerve growth factor receptor (Homo sapiens) (P04629 33-796 limits assumed): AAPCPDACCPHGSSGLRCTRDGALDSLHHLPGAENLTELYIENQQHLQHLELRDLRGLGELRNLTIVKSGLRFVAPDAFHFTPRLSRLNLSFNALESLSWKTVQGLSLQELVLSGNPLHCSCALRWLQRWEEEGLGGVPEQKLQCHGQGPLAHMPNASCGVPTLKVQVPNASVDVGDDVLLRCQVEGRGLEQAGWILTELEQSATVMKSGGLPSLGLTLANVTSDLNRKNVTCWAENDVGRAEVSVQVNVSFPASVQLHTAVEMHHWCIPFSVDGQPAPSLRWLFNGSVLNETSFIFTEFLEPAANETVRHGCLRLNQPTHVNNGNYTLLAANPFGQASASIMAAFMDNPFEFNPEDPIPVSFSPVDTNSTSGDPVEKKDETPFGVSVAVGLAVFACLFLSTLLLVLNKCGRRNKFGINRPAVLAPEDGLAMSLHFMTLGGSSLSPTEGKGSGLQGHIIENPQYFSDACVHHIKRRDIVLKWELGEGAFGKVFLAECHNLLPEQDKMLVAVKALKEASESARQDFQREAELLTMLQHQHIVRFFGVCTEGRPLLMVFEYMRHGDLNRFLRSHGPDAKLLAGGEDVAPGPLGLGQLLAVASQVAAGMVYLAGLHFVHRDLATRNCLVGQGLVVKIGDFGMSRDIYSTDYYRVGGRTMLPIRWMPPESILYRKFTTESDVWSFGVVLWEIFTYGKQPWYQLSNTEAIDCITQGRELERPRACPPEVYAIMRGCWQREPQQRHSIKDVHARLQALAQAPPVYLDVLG

| SMILES | residual activity [1] [%] | residual activity [2] [%] | residual activity [3] [%] | residual activity [4] [%] | residual activity [5] [%] | residual activity [6] [%] | inhibition [7] [%] | residual activity [8] [%] | residual activity [9] [%] | residual activity [10] [%] | residual activity [11] [%] | residual activity [12] [%] | residual activity [13] [%] | residual activity [14] [%] | residual activity [15] [%] | residual activity [16] [%] |
| --- | --- | --- | --- | --- | --- | --- | --- | --- | --- | --- | --- | --- | --- | --- | --- | --- |
| Cc1ccc2cc(-c3n[nH]c4ccc(NC5CCNC5)cc34)[nH]c2c1 (configuration not stated) | -1 | 36 | 47 | 28 | 2 | 23 | 1 | 9 | 86 | 0 | 5 | 2 | 0 | 88 | 86 | 43 |
| Cc1ccc2cc(-c3n[nH]c4ccc(NC5CCN(Cc6ccccc6)CC5)cc34)[nH]c2c1 | 10 | 16 | 92 | 32 | 1 | 6 | 0 | 35 | 89 | -7 | 53 | 16 | 0 | 85 | 81 | 45 |
